NPY2 pot ag – potentiates or activates human NPY-Y2 receptor; P49146; cells expressing NPY-Y2, potentiator/agonist read-out; activation, % at 3.6 µM; 220,000 tested, 0.45% active; AID 1359; in the data active = activation above about 27%;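 also: cells stimulated with NPY near EC25 plus isoproterenol at EC100; 0% = vehicle plus submaximal agonist and 100% = vehicle plus saturating agonist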
NPY Y2 blocker – NPY-Y2 (human) receptor antagonism; P49146; NPY-Y2 expressing cells, antagonist mode; inhibition, % at 2.7 µM; 140,000 tested, 0.99% active;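 also: 0% = vehicle with agonist challenge and 100% = reference antagonist with challenge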
NPY-Y1 antag – antagonists of human neuropeptide Y receptor Y1; P25929; HEK293-CNG Y1 cells, membrane potential fluorescence; NPY at EC95, then isoproterenol; inhibition, % at 3.6 µM; 200,000 tested, 1% active;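 active = inhibition above the campaign mean inhibition of all tested compounds plus 3 SD, cut at about 20% in these data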;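 also: 0% = DMSO wells given NPY plus isoproterenol and 100% = isoproterenol alone without NPY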
Target sequence (P25929 whole entry, looked up): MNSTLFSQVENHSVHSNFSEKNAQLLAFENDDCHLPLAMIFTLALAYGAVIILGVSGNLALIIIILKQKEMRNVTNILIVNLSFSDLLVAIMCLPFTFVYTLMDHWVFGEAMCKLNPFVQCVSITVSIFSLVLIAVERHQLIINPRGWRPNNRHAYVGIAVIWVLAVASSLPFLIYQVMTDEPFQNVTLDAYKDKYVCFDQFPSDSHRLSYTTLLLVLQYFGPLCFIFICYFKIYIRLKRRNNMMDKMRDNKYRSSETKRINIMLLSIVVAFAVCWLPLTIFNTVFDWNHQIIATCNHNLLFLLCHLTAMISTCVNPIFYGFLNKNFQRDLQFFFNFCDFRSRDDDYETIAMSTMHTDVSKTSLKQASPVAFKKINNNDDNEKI
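Material: Y1- and CNG-channel-expressing HEK293 cells / Probe or stimulus: NPY 25 nM then isoproterenol 1 µM plus Ro 20-1724 25 µM / Doses: 3.6 µM single dose, DMSO 0.4% / Schedule: compound incubation 1 h at room temperature, readout 45 min post-stimulation / Signal: membrane potential fluorescence / Benchmarks: isoproterenol-only wells as full block versus NPY-plus-isoproterenol wells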
NPY1 pot ag – potentiators or agonists of human neuropeptide Y receptor Y1; NPY-Y1 expressing cells, potentiator/agonist activation; activation, % at 3.6 µM; 220,000 tested, 0.37% active; AID 1304; in the data active = activation above about 33%, passing the limit was not always enough;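 also: cells stimulated with NPY at EC10 then isoproterenol at EC100; 0% = low agonist plus stimulus and 100% = saturating agonist plus stimulus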
NPY-Y1 ant conf – human NPY-Y1 antagonism, confirmation. shares compounds with NPY-Y1 antag. inhibition, % at 3.6 µM. AID 1254. HEK293-CNG NPY-Y1, membrane potential fluorescence, cAMP; NPY challenge against isoproterenol-raised cAMP. 1,200 tested, 21% active; in the data active = inhibition above about 20%;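 also: 0% = vehicle with agonist plus stimulus and 100% = stimulus alone without agonist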
NPY2 antag ctr – counter-screen for NPY-Y1 antagonists: human NPY-Y2 antagonism | shares compounds with NPY-Y1 antag | HEK293 NPY-Y2 CNG membrane potential fluorescence; cells given NPY, then isoproterenol | inhibition, % at 3.6 µM | 1,200 tested, 28% active;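 also: 0% = DMSO with agonist challenge and 100% = reference antagonist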
* = called active by the depositor; / = not tested or not shown. This is a sample that favours compounds with a hit; in the whole collection about 1.8% have one here. Rule as the data show it, unless noted: active = inhibition above about 17%; inactive = the rest.

SMILES | NPY2 pot ag | NPY Y2 blocker | NPY-Y1 antag | NPY1 pot ag | NPY-Y1 ant conf | NPY2 antag ctr
O=C(Cn1ccc(C(F)(F)F)n1)N=Nc1c(O)[nH]c2ccccc12 | -46 | / | 38* | -2 | 36* | 40*
COc1ccc2c(c1)C(C)=CC(C)(C)N2S(=O)(=O)c1ccc(C)cc1 | 7 | / | 36* | -1 | 18 | 15
N#Cc1nc(COc2ccccc2Cl)oc1N1CCCC1 | -7 | / | 9 | 3 | / | /
CCS(=O)(=O)c1ccc(S(=O)(=O)CC)s1 | 19 | -1 | 3 | 10 | / | /
CCCCOc1ccc(C(=O)OC(C)CN(C)C)cc1 (stereo not given) | -34 | 11 | 24* | -31 | 6 | 9
COc1ccc(C(=O)Nc2cc3c(cc2OC)CCCC3)cc1Br | -21 | 10 | 29* | -78 | 9 | 10
O=C(Nc1ccc(Cl)cc1)c1csc(-c2ccncc2)n1 | 4 | / | -3 | 14 | / | /
CC(C)CC(c1nnnn1C(C)C)N1CCN(c2cccc(Cl)c2)CC1 (stereo not given) | -36 | 13 | 37* | -2 | 13 | 5
O=C(NNc1cccc(Cl)n1)c1ccccc1CC[N+](=O)[O-] | 8 | / | 23* | 20 | 2 | -1
COC(=O)c1cc([N+](=O)[O-])c(-n2cncn2)c([N+](=O)[O-])c1 | -8 | / | 28* | 1 | -3 | -4
CCN(CC(=O)NCc1ccc(F)cc1)C(=O)/C=C/c1cccs1 | 9 | / | -1 | -5 | / | /
c1ccc(COc2ccccc2CNC23CC4CC(CC(C4)C2)C3)cc1 | -22 | / | 158* | -64 | 110* | 70*
O=C(NCC1CCN(S(=O)(=O)c2ccccc2)CC1)Nc1ccc(F)cc1F | -9 | / | / | 2 | / | /
O=C(c1ccco1)N(CCC(c1ccccc1)c1ccco1)Cc1ccc(F)cc1 (stereo not given) | -44 | 6 | 25* | -21 | 13 | 13
Cc1nnc(SC2CC(=O)N(c3ccccc3)C2=O)s1 (stereo not given) | -15 | 0 | -1 | 10 | / | /
O=[N+]([O-])c1ccc(/C=N/NC2=NS(=O)(=O)c3ccccc32)cc1 | -9 | / | -1 | 1 | / | /
O=C(NCc1cn2ccsc2n1)c1cccc(C(F)(F)F)c1 | 1 | -1 | 2 | -10 | / | /
c1ccc(-c2cc3c(-n4cccc4)ncnc3o2)cc1 | -23 | 10 | 21* | -9 | 4 | 8
CCOC(=O)Cc1ccc2sc(-c3ccccc3)nc2c1 | 11 | 5 | 2 | 6 | / | /
CC(NC(=O)OC(C)(C)C)C(=O)NC(CCC(=O)OCc1ccccc1)C(N)=O (stereo not given) | 2 | / | -4 | 11 | / | /
CN(CC(O)Cn1cnc2c1c(=O)n(C)c(=O)n2C)c1ccccc1 (stereo not given) | 3 | / | 10 | -18 | / | /
c1ccc(OCCSc2nc3ccccc3[nH]2)cc1 | 4 | -2 | 5 | -15 | / | /
Cn1ccnc1C1CCCCN1Cc1nc(Cc2cccc(C(F)(F)F)c2)no1 (stereo not given) | -9 | / | 8 | -8 | / | /
CCOC(=O)N1CCC(N2Cc3cccc(C(=O)NC(C)c4ccc5c(c4)OCCO5)c3C2=O)CC1 (stereo not given) | -10 | 1 | 5 | -2 | / | /
Cc1ccc(C(O)(c2ccccc2)c2ccccc2C(C)N(C)C)c(C)c1 (stereo not given) | -36 | 16 | 25* | 4 | 21* | 32*
SMILES | NPY2 pot ag | NPY Y2 blocker | NPY-Y1 antag | NPY1 pot ag | NPY-Y1 ant conf | NPY2 antag ctr
Cc1ccc(OCC(=O)Nc2ccccc2N2CCCC2)c(C)c1 | -18 | / | 7 | -17 | / | /
CCCn1c(C(=O)OC)cc2c1ccn2-c1ccc(F)cc1 | -16 | 9 | 55* | -18 | 18 | 16
COc1cc2nc(SCc3ccc(F)cc3)n(Cc3cccs3)c(=N)c2cc1OC | 2 | -1 | 8 | 12 | / | /
CCN(C(=O)COc1cc(=O)n(CC)c2ccccc12)c1cccc(Cl)c1 | -6 | 2 | -6 | 8 | / | /
O=C(NNC(=S)NCc1ccc(Cl)cc1)c1ccc2c(c1)OCO2 | -31 | / | 2 | -5 | / | /
CC(NC(=O)c1c(Cl)cnn1C)C1CCCO1 (stereo not given) | 12 | / | / | 13 | / | /
